Test results: ChEMBL document CHEMBL1130165 (J Med Chem, 1997)
In brackets after ≈: the same amount, converted by molar mass.

How the values were obtained:
[1] = tested on: B16; test: Ratio of ED50 of compound to that of ED50 of paclitaxel; ED50 expressed as concentration which produces 50% inhibition of proliferation of B16 melanoma cells after 40h incubation; format: functional, Mus musculus
Method in brief: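 B16 melanoma cells were incubated with compound for 40 h. Each value is expressed as a ratio to the paclitaxel ED50.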

[2] = Ratio of solubility to that of paclitaxel solubility; range 23-28; format: ADME
[3] = Aqueous solubility was determined; range 6.8-8.4; format: physicochemical; conditions: aqueous medium (not further specified)
[4] = target: Tubulin beta-1 chain (Homo sapiens) (UniProt Q9H4B7); test: Ratio of ED50 of compound to that of ED50 of paclitaxel; ED50 expressed as concentration which causes polymerization of 50% of the tubulin in microtubule assembly assay (in vitro); format: functional
Sequence of Tubulin beta-1 chain (Homo sapiens) (Q9H4B7 whole entry): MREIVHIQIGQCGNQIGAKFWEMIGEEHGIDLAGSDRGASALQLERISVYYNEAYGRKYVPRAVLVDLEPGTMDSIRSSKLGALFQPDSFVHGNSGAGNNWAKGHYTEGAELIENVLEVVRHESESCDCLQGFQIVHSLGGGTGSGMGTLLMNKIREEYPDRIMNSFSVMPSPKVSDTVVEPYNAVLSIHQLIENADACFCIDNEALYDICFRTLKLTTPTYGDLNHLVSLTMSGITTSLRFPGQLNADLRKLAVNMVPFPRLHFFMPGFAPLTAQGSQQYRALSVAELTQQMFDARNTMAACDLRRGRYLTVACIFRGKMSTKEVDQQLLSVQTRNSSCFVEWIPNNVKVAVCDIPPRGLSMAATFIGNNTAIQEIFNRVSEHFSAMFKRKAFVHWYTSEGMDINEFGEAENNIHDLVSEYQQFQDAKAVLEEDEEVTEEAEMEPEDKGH
Method in brief: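 In vitro microtubule assembly assay. […] Each compound's ED50 is expressed as a ratio to the paclitaxel ED50.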

[5] = Ratio of solubility to that of paclitaxel solubility; format: ADME
[6] = Aqueous solubility was determined; format: physicochemical; conditions: aqueous medium (not further specified)
[7] = Ratio of solubility to that of paclitaxel solubility; range 17-20; format: ADME
[8] = Aqueous solubility was determined; range 5-6; format: physicochemical; conditions: aqueous medium (not further specified)

| Structure (SMILES) | ED50 ratio [1] | ED50 ratio [4] | Ratio [5] | solubility [6] | also measured |
| --- | --- | --- | --- | --- | --- |
| CC(=O)O[C@@]12COC1C[C@H](O)[C@@]1(C)C(=O)[C@H](O)C3=C(C)[C@@H](OC(=O)[C@H](O)[C@@H](NC(=O)c4cccs4)C(C)(C)C)C[C@@](O)([C@@H](OC(=O)c4ccccc4)[C@@H]12)C3(C)C (some centres undefined) | 0.53 | 0.42 | – | – | Ratio [2]: 28; solubility [3]: 8.4 µg/mL (≈ 10.5 µM) |
| CC(=O)O[C@H]1C(=O)[C@@]2(C)[C@H]([C@H](OC(=O)c3ccccc3)[C@]3(O)C[C@H](OC(=O)[C@H](O)[C@@H](NC(=O)c4ccccc4)c4ccccc4)C(C)=C1C3(C)C)[C@]1(OC(C)=O)CO[C@@H]1C[C@@H]2O [PACLITAXEL] | 1 | – | 1 | – | – |
| CC(=O)O[C@@]12COC1C[C@H](O)[C@@]1(C)C(=O)[C@H](O)C3=C(C)[C@@H](OC(=O)[C@H](O)[C@@H](NC(=O)/C=C/c4cccs4)C(C)(C)C)C[C@@](O)([C@@H](OC(=O)c4ccccc4)[C@@H]12)C3(C)C (some centres undefined) | – | – | – | 1 µg/mL (≈ 1.21 µM) | – |
| CCOC(=O)N[C@H]([C@@H](O)C(=O)O[C@H]1C[C@@]2(O)[C@@H](OC(=O)c3ccccc3)[C@H]3[C@](C)(C(=O)[C@H](O)C(=C1C)C2(C)C)[C@@H](O)CC1OC[C@]13OC(C)=O)C(C)(C)C (some centres undefined) | 3.4 | – | 32 | 9.7 µg/mL (≈ 12.8 µM) | – |
| CC(=O)O[C@@]12COC1C[C@H](O)[C@@]1(C)C(=O)[C@H](O)C3=C(C)[C@@H](OC(=O)[C@H](O)[C@@H](NC(=O)C4CC4)C(C)(C)C)C[C@@](O)([C@@H](OC(=O)c4ccccc4)[C@@H]12)C3(C)C (some centres undefined) | 2.1 | – | 150 | 45 µg/mL (≈ 59.5 µM) | – |
| CC(=O)O[C@@]12CO[C@@H]1C[C@H](O)[C@@]1(C)C(=O)[C@H](O)C3=C(C)[C@@H](OC(=O)[C@H](O)[C@@H](NC(=O)OC(C)(C)C)c4ccccc4)C[C@@](O)([C@@H](OC(=O)c4ccccc4)[C@H]21)C3(C)C.O.O.O [DOCETAXEL] | 0.41 | 0.45 | – | – | Ratio [7]: 20; solubility [8]: 6 µg/mL |
| CC(=O)O[C@@]12COC1C[C@H](O)[C@@]1(C)C(=O)[C@H](O)C3=C(C)[C@@H](OC(=O)[C@H](O)[C@@H](NC(=O)c4ccccc4)C(C)(C)C)C[C@@](O)([C@@H](OC(=O)c4ccccc4)[C@@H]12)C3(C)C (some centres undefined) [BUTITAXEL] | 7.5 | – | 9.3 | 2.8 µg/mL (≈ 3.54 µM) | – |
| CC(=O)O[C@@]12COC1C[C@H](O)[C@@]1(C)C(=O)[C@H](O)C3=C(C)[C@@H](OC(=O)[C@H](O)[C@@H](NC(=O)c4ccoc4)C(C)(C)C)C[C@@](O)([C@@H](OC(=O)c4ccccc4)[C@@H]12)C3(C)C (some centres undefined) | 2.3 | 1.6 | – | – | – |
| CC(=O)O[C@@]12COC1C[C@H](O)[C@@]1(C)C(=O)[C@H](O)C3=C(C)[C@@H](OC(=O)[C@H](O)[C@@H](NC(=O)c4ccco4)C(C)(C)C)C[C@@](O)([C@@H](OC(=O)c4ccccc4)[C@@H]12)C3(C)C (some centres undefined) | 2.1 | – | 73 | 22 µg/mL (≈ 28.1 µM) | – |
| CC(=O)O[C@@]12COC1C[C@H](O)[C@@]1(C)C(=O)[C@H](O)C3=C(C)[C@@H](OC(=O)[C@H](O)[C@@H](NC(=O)C4CCCC4)C(C)(C)C)C[C@@](O)([C@@H](OC(=O)c4ccccc4)[C@@H]12)C3(C)C (some centres undefined) | 1.4 | 1.5 | – | – | – |
| CCC(CC)C(=O)N[C@H]([C@@H](O)C(=O)O[C@H]1C[C@@]2(O)[C@@H](OC(=O)c3ccccc3)[C@H]3[C@](C)(C(=O)[C@H](O)C(=C1C)C2(C)C)[C@@H](O)CC1OC[C@]13OC(C)=O)C(C)(C)C (some centres undefined) | 26 | 1.7 | – | – | – |
| CC(=O)O[C@@]12COC1C[C@H](O)[C@@]1(C)C(=O)[C@H](O)C3=C(C)[C@@H](OC(=O)[C@H](O)[C@@H](NC(=O)OC(C)(C)C)C(C)(C)C)C[C@@](O)([C@@H](OC(=O)c4ccccc4)[C@@H]12)C3(C)C (some centres undefined) | 0.4 | – | 110 | 33 µg/mL (≈ 41.9 µM) | – |
| CC(=O)O[C@@]12COC1C[C@H](O)[C@@]1(C)C(=O)[C@H](O)C3=C(C)[C@@H](OC(=O)[C@H](O)[C@@H](NC(=O)C4CCCCC4)C(C)(C)C)C[C@@](O)([C@@H](OC(=O)c4ccccc4)[C@@H]12)C3(C)C (some centres undefined) | 3.8 | – | 150 | 45 µg/mL (≈ 56.4 µM) | – |
| CC(=O)O[C@@]12COC1C[C@H](O)[C@@]1(C)C(=O)[C@H](O)C3=C(C)[C@@H](OC(=O)[C@H](O)[C@@H](NC(=O)OC(C)C)C(C)(C)C)C[C@@](O)([C@@H](OC(=O)c4ccccc4)[C@@H]12)C3(C)C (some centres undefined) | 1.2 | – | 1.7 | 0.5 µg/mL (≈ 0.646 µM) | – |
| CC(=O)O[C@@]12COC1C[C@H](O)[C@@]1(C)C(=O)[C@H](O)C3=C(C)[C@@H](OC(=O)[C@H](O)[C@@H](NC(=O)c4ccc(C)s4)C(C)(C)C)C[C@@](O)([C@@H](OC(=O)c4ccccc4)[C@@H]12)C3(C)C (some centres undefined) | 32 | – | 13 | 4 µg/mL (≈ 4.93 µM) | – |
| CC(=O)O[C@@]12COC1C[C@H](O)[C@@]1(C)C(=O)[C@H](O)C3=C(C)[C@@H](OC(=O)[C@H](O)[C@@H](NC(=O)Cc4cccs4)C(C)(C)C)C[C@@](O)([C@@H](OC(=O)c4ccccc4)[C@@H]12)C3(C)C (some centres undefined) | 3.3 | – | 23 | 6.7 µg/mL (≈ 8.25 µM) | – |
| CC(=O)O[C@@]12COC1C[C@H](O)[C@@]1(C)C(=O)[C@H](O)C3=C(C)[C@@H](OC(=O)[C@H](O)[C@@H](NC(=O)c4cccn4C)C(C)(C)C)C[C@@](O)([C@@H](OC(=O)c4ccccc4)[C@@H]12)C3(C)C (some centres undefined) | 1.2 | – | 1.8 | 0.5 µg/mL (≈ 0.629 µM) | – |
| CC(=O)O[C@@]12COC1C[C@H](O)[C@@]1(C)C(=O)[C@H](O)C3=C(C)[C@@H](OC(=O)[C@H](O)[C@@H](NC(=O)C4CCC4)C(C)(C)C)C[C@@](O)([C@@H](OC(=O)c4ccccc4)[C@@H]12)C3(C)C (some centres undefined) | 3 | – | 80 | 24 µg/mL (≈ 31.2 µM) | – |
| CC(=O)O[C@@]12COC1C[C@H](O)[C@@]1(C)C(=O)[C@H](O)C3=C(C)[C@@H](OC(=O)[C@H](O)[C@@H](NC(=O)c4sccc4C)C(C)(C)C)C[C@@](O)([C@@H](OC(=O)c4ccccc4)[C@@H]12)C3(C)C (some centres undefined) | 1.3 | 1.4 | – | – | – |
| CC(=O)O[C@@]12COC1C[C@H](O)[C@@]1(C)C(=O)[C@H](O)C3=C(C)[C@@H](OC(=O)[C@H](O)[C@@H](NC(=O)c4ccsc4)C(C)(C)C)C[C@@](O)([C@@H](OC(=O)c4ccccc4)[C@@H]12)C3(C)C (some centres undefined) | 1.2 | – | 16 | 4.7 µg/mL (≈ 5.89 µM) | – |
| CCCOC(=O)N[C@H]([C@@H](O)C(=O)O[C@H]1C[C@@]2(O)[C@@H](OC(=O)c3ccccc3)[C@H]3[C@](C)(C(=O)[C@H](O)C(=C1C)C2(C)C)[C@@H](O)CC1OC[C@]13OC(C)=O)C(C)(C)C (some centres undefined) | 1.5 | 1.7 | – | – | – |
| CCCCCCOC(=O)N[C@H]([C@@H](O)C(=O)O[C@H]1C[C@@]2(O)[C@@H](OC(=O)c3ccccc3)[C@H]3[C@](C)(C(=O)[C@H](O)C(=C1C)C2(C)C)[C@@H](O)CC1OC[C@]13OC(C)=O)C(C)(C)C (some centres undefined) | 12 | 2.3 | – | – | – |
